Data on 23 molecules can be found in ChEMBL document CHEMBL3576832, “First Crystal Structures of Mycobacterium tuberculosis 6-Oxopurine Phosphoribosyltransferase: Complexes with GMP and Pyrophosphate and with Acyclic Nucleoside Phosphonates Whose Prodrugs Have Antituberculosis Activity” (J Med Chem, 2015).

A short description of data set [1]: Inhibition of N-terminal hexa-histidine tagged Mycobacterium tuberculosis HGPRT expressed in Escherichia coli BL-21(DE3) using PRib-PP substrate and guanine.
The test system of data set [2] is Mycobacterium tuberculosis. The experiment in a line: Antimycobacterial activity against Mycobacterium tuberculosis H37Rv […] assessed as inhibition of microbial growth incubated for 5 days by resazurin reduction microplate assay. Type of data set: functional. The following applies: 120 h. A digest of the protocol: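 H37Rv grown in 7H9 with OADC, 0.5% glycerol, 0.02% tyloxapol at 37 °C to mid-exponential phase (OD600 0.4−0.8), diluted to OD600 0.001 (~2 × 10^4 CFU/mL) in 7H9S with 0.5% DMSO; serially diluted compounds; 5 days at 37 °C, then resazurin plus Tween 80; fluorescence (ex 530/em 580 nm) read 30 h later; MIC50 from signal relative to no-inhibitor minus no-bacteria controls.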
For orientation: Resazurin is reduced to fluorescent resorufin, in cell work by metabolically active cells.

The nature of data set [3]: Selectivity index, ratio of CC50 for human A549 cells to MIC50 for Mycobacterium tuberculosis H37Rv […]. Type of data set: functional. A digest of the protocol: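 Selectivity index computed as CC50 in A549 cells divided by MIC50 against H37Rv.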
Data set [4] is described as follows: Cytotoxicity against human A549 cells assessed as inhibition of cell proliferation incubated for 4 days by Coulter counter based assay. A digest of the protocol:
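A549 cells seeded at 7500 per well; serially diluted compounds added 24 h later; 4 days at 37 °C; cells trypsinized and counted by Coulter Counter; CC50 (50% proliferation vs untreated) obtained by extrapolation; mean ± SEM of two or three independent tests.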

The subject of data set [5] is Mycobacterium tuberculosis. The experiment in a line: Potency index, ratio of Ki for GMP to Ki for compound against N-terminal hexa-histidine tagged Mycobacterium tuberculosis HGPRT expressed in Escherichia coli BL-21(DE3) using PRib-PP substrate and guanine.
For data set [6], the target named is T1, Hypoxanthine-guanine phosphoribosyltransferase (Homo sapiens, UniProt P00492).
T1 sequence (P00492 whole entry): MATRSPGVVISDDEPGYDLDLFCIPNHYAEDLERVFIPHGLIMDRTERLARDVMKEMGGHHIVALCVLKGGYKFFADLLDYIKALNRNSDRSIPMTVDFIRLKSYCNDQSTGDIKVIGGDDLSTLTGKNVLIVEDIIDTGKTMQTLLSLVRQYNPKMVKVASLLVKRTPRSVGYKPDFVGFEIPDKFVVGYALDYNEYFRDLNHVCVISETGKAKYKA
Description: Inhibition of human HGPRT.

The nature of data set [7]: Selectivity index, ratio of Ki for human HGPRT to Ki for N-terminal hexa-histidine tagged Mycobacterium tuberculosis HGPRT.
A short description of data set [8]: Inhibition of Mycobacterium tuberculosis HGPRT.
Data set [9] can be described thus: Inhibition of Escherichia coli HGPRT.

Usually Ki stands for the dissociation constant of the complex between target and ligand, obtained from inhibition or displacement. Read a high Ki as lower affinity. Turning to `Nc1nc2c(ncn2CCN(CCOCCP(=O)(O)O)CCP(=O)(O)O)c(=O)[nH]1`, affinity in [1] was put at a Ki of 1.4 µM.

As usually defined, the MIC50 is the lowest concentration that inhibits either 50% of growth or 50% of the strains tested, depending on the study. Regarding `CCOC(=O)[C@H](Cc1ccccc1)NP(=O)(CCOCC(Cn1cnc2c(=O)[nH]c(N)nc21)OCCP(=O)(N[C@@H](Cc1ccccc1)C(=O)OCC)N[C@@H](Cc1ccccc1)C(=O)OCC)N[C@@H](Cc1ccccc1)C(=O)OCC` (stereo partly drawn), the MIC50 in data set [2] came to 9 µM. In addition, in data set [3], the “Selectivity Index” value is listed as greater than 11.

Broadly, the CC50 is the concentration giving 50% cytotoxicity. On to `CCOC(=O)[C@H](Cc1ccccc1)NP(=O)(CCOCC(Cn1cnc2c(=O)[nH]cnc21)OCCP(=O)(N[C@@H](Cc1ccccc1)C(=O)OCC)N[C@@H](Cc1ccccc1)C(=O)OCC)N[C@@H](Cc1ccccc1)C(=O)OCC` (stereo partly drawn), for which, in data set [2], the MIC50 was 15 µM. In addition, the CC50 at 96 h in data set [4] amounted to 90 µM. In addition, in data set [3], the “Selectivity Index” value is greater than 6.

In the case of `Nc1nc2c(ncn2CC(COCCP(=O)(O)O)OCCP(=O)(O)O)c(=O)[nH]1` (stereo not drawn), the affinity in [1], expressed as Ki, was 0.69 µM. For the same molecule, in [5], the Ratio Ki is 28.

In the case of `Nc1nc2c(ncn2CCN(CCN(CCO)CCP(=O)(O)O)CCP(=O)(O)O)c(=O)[nH]1`, the figures for the inhibition constant (Ki) in data set [6] and in [1] were 0.03 µM and 1.6 µM, respectively.

As to `O=c1[nH]cnc2c1ncn2CCN(CCOCCP(=O)(O)O)CCP(=O)(O)O`, the Ki in [1] is greater than 50 µM.

Take `CCOC(=O)[C@H](Cc1ccccc1)NP(=O)(CCN(CCO)CCN(CCn1cnc2c(=O)[nH]c(N)nc21)CCP(=O)(N[C@@H](Cc1ccccc1)C(=O)OCC)N[C@@H](Cc1ccccc1)C(=O)OCC)N[C@@H](Cc1ccccc1)C(=O)OCC`: in [2], the MIC50 was 4.5 µM. The CC50 at 96 h in data set [4] was found to be 193 µM. Moreover, the “Selectivity Index” value in data set [3] is recorded as greater than 43.

As for `CCOC(=O)[C@H](Cc1ccccc1)NP(=O)(CCN(CCN(CCP(=O)(N[C@@H](Cc1ccccc1)C(=O)OCC)N[C@@H](Cc1ccccc1)C(=O)OCC)CCP(=O)(N[C@@H](Cc1ccccc1)C(=O)OCC)N[C@@H](Cc1ccccc1)C(=O)OCC)CCn1cnc2c(=O)[nH]c(N)nc21)N[C@@H](Cc1ccccc1)C(=O)OCC`, the MIC50 in [2] was 4.5 µM. The CC50 at 96 h in data set [4] was greater than 300 µM. The “Selectivity Index” value in [3] is greater than 67.

Turning to `Nc1nc2c(ncn2CCN(CCN(CCCO)CCP(=O)(O)O)CCP(=O)(O)O)c(=O)[nH]1`, the figures for the inhibitory constant (Ki) in data set [6] and in [1] were 0.04 µM and 15.9 µM, respectively. Also, in data set [7], the Ratio Ki is 400.

Regarding `CCOC(=O)[C@H](Cc1ccccc1)NP(=O)(CCN(CCO)CCN(CCn1cnc2c(=O)[nH]cnc21)CCP(=O)(N[C@@H](Cc1ccccc1)C(=O)OCC)N[C@@H](Cc1ccccc1)C(=O)OCC)N[C@@H](Cc1ccccc1)C(=O)OCC`, the MIC50 in data set [2] is 8 µM. Also, the CC50 at 96 h in data set [4] turned out to be 156 µM. The “Selectivity Index” value in data set [3] is recorded as greater than 19.5.

Take `CCOC(=O)[C@H](Cc1ccccc1)NP(=O)(CCN(CCN(CCP(=O)(N[C@@H](Cc1ccccc1)C(=O)OCC)N[C@@H](Cc1ccccc1)C(=O)OCC)CCP(=O)(N[C@@H](Cc1ccccc1)C(=O)OCC)N[C@@H](Cc1ccccc1)C(=O)OCC)CCn1cnc2c(=O)[nH]cnc21)N[C@@H](Cc1ccccc1)C(=O)OCC`: in data set [2], the MIC50 was 4.5 µM. The CC50 at 96 h in [4] was 28 µM. The “Selectivity Index” value in data set [3] is recorded as greater than 6.

Regarding `Nc1nc2c(ncn2CC(COCP(=O)(O)O)COCP(=O)(O)O)c(=O)[nH]1`, the affinity in [1] corresponds to a Ki of 0.77 µM. For the same molecule, the Ratio Ki in data set [5] worked out at 28.

`Nc1nc2c(ncn2CCOCCP(=O)(O)O)c(=O)[nH]1` registered a Ki in data set [1] of 1.76 µM.

Turning to `O=c1[nH]cnc2c1ncn2CCN(CCN(CCCO)CCP(=O)(O)O)CCP(=O)(O)O`, the Ki in data set [6] was found to be 1.64 µM; in [1], 22.7 µM. In data set [7], the Ratio Ki turned out to be 14.

`O=c1[nH]cnc2c1ncn2CCN(CCN(CCO)CCP(=O)(O)O)CCP(=O)(O)O`: the Ki in [6] worked out at 0.5 µM; in [1] it was 22.5 µM.

`Nc1nc2c(ncn2CCN(CCN(CCP(=O)(O)O)CCP(=O)(O)O)CCP(=O)(O)O)c(=O)[nH]1`: the Ki in data set [6] came to 0.03 µM; in data set [1], 1.6 µM.

As for `O=c1[nH]cnc2c1ncn2CCN(CCN(CCP(=O)(O)O)CCP(=O)(O)O)CCP(=O)(O)O`, the Ki in data set [6] turned out to be 0.01 µM; in data set [1], 1.13 µM.

Take `O=c1[nH]cnc2c1ncn2CC(COCCP(=O)(O)O)OCCP(=O)(O)O` (stereo not drawn): the results for the inhibition constant Ki in data set [6] and in data set [1] were 4 µM and greater than 50 µM, respectively.

On to `Nc1nc2c(ncn2[C@@H]2O[C@H](COP(=O)(O)O)[C@@H](O)[C@H]2O)c(=O)[nH]1`, for which the inhibition constant (Ki) in data set [8] stood at 20 µM; in data set [9] it was 526 µM.

Take `O=c1[nH]cnc2c1ncn2CCOCCP(=O)(O)O`: the affinity in data set [1] corresponds to a Ki of 18 µM.

The molecule `O=c1[nH]cnc2c1ncn2CC(COCP(=O)(O)O)COCP(=O)(O)O` registered a Ki in data set [1] of 7.7 µM.

For the molecule `CCOC(=O)[C@H](Cc1ccccc1)NP(=O)(COCC(COCP(=O)(N[C@@H](Cc1ccccc1)C(=O)OCC)N[C@@H](Cc1ccccc1)C(=O)OCC)Cn1cnc2c(=O)[nH]c(N)nc21)N[C@@H](Cc1ccccc1)C(=O)OCC`, in data set [2], the MIC50 was 11 µM. For the same molecule, in data set [3], the “Selectivity Index” value is greater than 27.

Turning to `CCOC(=O)[C@H](Cc1ccccc1)NP(=O)(COCC(COCP(=O)(N[C@@H](Cc1ccccc1)C(=O)OCC)N[C@@H](Cc1ccccc1)C(=O)OCC)Cn1cnc2c(=O)[nH]cnc21)N[C@@H](Cc1ccccc1)C(=O)OCC`, the MIC50 in [2] is 7.5 µM. In data set [3], the “Selectivity Index” value was greater than 13.
